Assay results reported in ChEMBL document CHEMBL4689842, “EUbOPEN Chemogenomics Library wave 1” (2021).

System: HEK-293T
Assay: Multiplex assay against HEK293T;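 for Population Tubulin-Different-Phenotype (%): share of the cells with healthy nuclei that show this phenotype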
Type: toxicity, cell-based
Conditions: human
How it was run: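 On a CQ1 microscope at 37°C and 5% CO2, live cells were imaged after compound addition. They had been stained at seeding with Hoechst33342, BioTracker Green Microtubule Cytoskeleton Dye, MitoTracker Red and Annexin V Alexa Fluor 680. CellPathfinder machine-learning gating assigned cells to Hoechst high-intensity objects or normal cells, normal cells to healthy, pyknosed or fragmented nuclei, and pyknosed cells to mitotic or apoptotic. Tubulin, mitochondrial-mass and membrane-permeability phenotypes are per cents of healthy-nucleus cells.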

[1] = 12 h, 1 µM, compound concentration 1 uM, replicate 1
[2] = 12 h, 1 µM, compound concentration 1 uM, replicate 2
[3] = 12 h, 10 µM, compound concentration 10 uM, replicate 1
[4] = 12 h, 10 µM, compound concentration 10 uM, replicate 2
[5] = 24 h, 1 µM, compound concentration 1 uM, replicate 1
[6] = 24 h, 1 µM, compound concentration 1 uM, replicate 2
[7] = 24 h, 10 µM, compound concentration 10 uM, replicate 1
[8] = 24 h, 10 µM, compound concentration 10 uM, replicate 2
[9] = 48 h, 1 µM, compound concentration 1 uM, replicate 1
[10] = 48 h, 1 µM, compound concentration 1 uM, replicate 2
[11] = 48 h, 10 µM, compound concentration 10 uM, replicate 1
[12] = 48 h, 10 µM, compound concentration 10 uM, replicate 2

Oc1cccc(-c2nc(N3CCOCC3)c3oc4ncccc4c3n2)c1 [PI-103]
Population Apoptotic (%) [1]: 58% | Population Fragmented Nuclei (%) [1]: 6% | Population Healthy Nuclei (%) [1]: 16% | Population Hoechst High Intensity Objects (%) [1]: 21% | Population Membrane Permeable-Phenotype (%) [1]: 2% | Population Mitochondria Different-Phenotype (%) [1]: 85% | Population Mitotic Cells (%) [1]: 41% | Population Normal (%) [1]: 78% | Population Pyknosed Nuclei (%) [1]: 77% | Population Tubulin-Different-Phenotype (%) [1]: 82% | Total Cell Count [1]: 269 | Population Apoptotic (%) [2]: 51% | Population Fragmented Nuclei (%) [2]: 10% | Population Healthy Nuclei (%) [2]: 13% | Population Hoechst High Intensity Objects (%) [2]: 14% | Population Membrane Permeable-Phenotype (%) [2]: 10% | Population Mitochondria Different-Phenotype (%) [2]: 68% | Population Mitotic Cells (%) [2]: 48% | Population Normal (%) [2]: 85% | Population Pyknosed Nuclei (%) [2]: 76% | Population Tubulin-Different-Phenotype (%) [2]: 63% | Total Cell Count [2]: 161 | Population Apoptotic (%) [3]: 72% | Population Fragmented Nuclei (%) [3]: 14% | Population Healthy Nuclei (%) [3]: 8% | Population Hoechst High Intensity Objects (%) [3]: 18% | Population Membrane Permeable-Phenotype (%) [3]: 11% | Population Mitochondria Different-Phenotype (%) [3]: 94% | Population Mitotic Cells (%) [3]: 27% | Population Normal (%) [3]: 81% | Population Pyknosed Nuclei (%) [3]: 77% | Population Tubulin-Different-Phenotype (%) [3]: 94% | Total Cell Count [3]: 269 | Population Apoptotic (%) [4]: 64% | Population Fragmented Nuclei (%) [4]: 7% | Population Healthy Nuclei (%) [4]: 6% | Population Hoechst High Intensity Objects (%) [4]: 6% | Population Membrane Permeable-Phenotype (%) [4]: 27% | Population Mitochondria Different-Phenotype (%) [4]: 54% | Population Mitotic Cells (%) [4]: 35% | Population Normal (%) [4]: 93% | Population Pyknosed Nuclei (%) [4]: 85% | Population Tubulin-Different-Phenotype (%) [4]: 72% | Total Cell Count [4]: 172 | Population Apoptotic (%) [5]: 47% | Population Fragmented Nuclei (%) [5]: 13% | Population Healthy Nuclei (%) [5]: 10% | Population Hoechst High Intensity Objects (%) [5]: 22% | Population Mitochondria Different-Phenotype (%) [5]: 78% | Population Mitotic Cells (%) [5]: 52% | Population Normal (%) [5]: 77% | Population Pyknosed Nuclei (%) [5]: 76% | Population Tubulin-Different-Phenotype (%) [5]: 86% | Total Cell Count [5]: 293 | Population Apoptotic (%) [6]: 53% | Population Fragmented Nuclei (%) [6]: 9% | Population Healthy Nuclei (%) [6]: 26% | Population Hoechst High Intensity Objects (%) [6]: 15% | Population Membrane Permeable-Phenotype (%) [6]: 13% | Population Mitochondria Different-Phenotype (%) [6]: 59% | Population Mitotic Cells (%) [6]: 46% | Population Normal (%) [6]: 84% | Population Pyknosed Nuclei (%) [6]: 64% | Population Tubulin-Different-Phenotype (%) [6]: 64% | Total Cell Count [6]: 168 | Population Apoptotic (%) [7]: 63% | Population Fragmented Nuclei (%) [7]: 18% | Population Healthy Nuclei (%) [7]: 8% | Population Hoechst High Intensity Objects (%) [7]: 17% | Population Membrane Permeable-Phenotype (%) [7]: 10% | Population Mitochondria Different-Phenotype (%) [7]: 100% | Population Mitotic Cells (%) [7]: 36% | Population Normal (%) [7]: 82% | Population Pyknosed Nuclei (%) [7]: 73% | Population Tubulin-Different-Phenotype (%) [7]: 90% | Total Cell Count [7]: 291 | Population Apoptotic (%) [8]: 65% | Population Fragmented Nuclei (%) [8]: 11% | Population Healthy Nuclei (%) [8]: 11% | Population Hoechst High Intensity Objects (%) [8]: 16% | Population Membrane Permeable-Phenotype (%) [8]: 23% | Population Mitochondria Different-Phenotype (%) [8]: 70% | Population Mitotic Cells (%) [8]: 34% | Population Normal (%) [8]: 83% | Population Pyknosed Nuclei (%) [8]: 76% | Population Tubulin-Different-Phenotype (%) [8]: 88% | Total Cell Count [8]: 175 | Population Apoptotic (%) [9]: 56% | Population Fragmented Nuclei (%) [9]: 23% | Population Healthy Nuclei (%) [9]: 4% | Population Hoechst High Intensity Objects (%) [9]: 22% | Population Membrane Permeable-Phenotype (%) [9]: 9% | Population Mitochondria Different-Phenotype (%) [9]: 72% | Population Mitotic Cells (%) [9]: 43% | Population Normal (%) [9]: 77% | Population Pyknosed Nuclei (%) [9]: 71% | Population Tubulin-Different-Phenotype (%) [9]: 63% | Total Cell Count [9]: 297 | Population Apoptotic (%) [10]: 50% | Population Fragmented Nuclei (%) [10]: 12% | Population Healthy Nuclei (%) [10]: 55% | Population Hoechst High Intensity Objects (%) [10]: 14% | Population Membrane Permeable-Phenotype (%) [10]: 7% | Population Mitochondria Different-Phenotype (%) [10]: 63% | Population Mitotic Cells (%) [10]: 50% | Population Normal (%) [10]: 85% | Population Pyknosed Nuclei (%) [10]: 31% | Population Tubulin-Different-Phenotype (%) [10]: 88% | Total Cell Count [10]: 185 | Population Apoptotic (%) [11]: 55% | Population Fragmented Nuclei (%) [11]: 29% | Population Healthy Nuclei (%) [11]: 7% | Population Hoechst High Intensity Objects (%) [11]: 17% | Population Membrane Permeable-Phenotype (%) [11]: 0% | Population Mitochondria Different-Phenotype (%) [11]: 94% | Population Mitotic Cells (%) [11]: 44% | Population Normal (%) [11]: 82% | Population Pyknosed Nuclei (%) [11]: 63% | Population Tubulin-Different-Phenotype (%) [11]: 84% | Total Cell Count [11]: 307 | Population Apoptotic (%) [12]: 78% | Population Fragmented Nuclei (%) [12]: 10% | Population Healthy Nuclei (%) [12]: 18% | Population Hoechst High Intensity Objects (%) [12]: 22% | Population Membrane Permeable-Phenotype (%) [12]: 8% | Population Mitochondria Different-Phenotype (%) [12]: 80% | Population Mitotic Cells (%) [12]: 21% | Population Normal (%) [12]: 77% | Population Pyknosed Nuclei (%) [12]: 71% | Population Tubulin-Different-Phenotype (%) [12]: 88% | Total Cell Count [12]: 177
